Assay results as given in ChEMBL document CHEMBL4706509, “Oligosaccharide-camptothecin conjugates as potential antineoplastic drugs: Design, synthesis and biological evaluation” (Eur J Med Chem, 2020).
Converted amounts (≈) assume the structure as drawn. The source made the active and inactive calls. The calls are words filed in the database; no cut-off is given here.

Columns and labels:
[1] = tested on: SW1990; assay: Antitumor activity against human SW1990 cells assessed as inhibition of cell growth measured after 48 hrs by MTT assay; format: functional, cell-based; conditions: SW1990, 48 h
Method in brief: (§1)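 MTT assay; cells seeded in 96-well plates, exposed 48 h to freshly prepared compound at five concentrations, four replicate wells each; MTT (5 mg/mL) added for 4 h, formazan dissolved in DMSO, absorbance at 490 nm. IC50 by nonlinear regression; mean of three independent experiments.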

[2] = biological target: T1, DNA topoisomerase 1 (Homo sapiens) (UniProt P11387); assay: Inhibition of human recombinant Topoisomerase 1 using supercoiled pBR322 DNA as substrate at 100 uM incubated for 30 mins by ethidium bromide staining based agarose gel electrophoresis
T1 sequence (whole entry): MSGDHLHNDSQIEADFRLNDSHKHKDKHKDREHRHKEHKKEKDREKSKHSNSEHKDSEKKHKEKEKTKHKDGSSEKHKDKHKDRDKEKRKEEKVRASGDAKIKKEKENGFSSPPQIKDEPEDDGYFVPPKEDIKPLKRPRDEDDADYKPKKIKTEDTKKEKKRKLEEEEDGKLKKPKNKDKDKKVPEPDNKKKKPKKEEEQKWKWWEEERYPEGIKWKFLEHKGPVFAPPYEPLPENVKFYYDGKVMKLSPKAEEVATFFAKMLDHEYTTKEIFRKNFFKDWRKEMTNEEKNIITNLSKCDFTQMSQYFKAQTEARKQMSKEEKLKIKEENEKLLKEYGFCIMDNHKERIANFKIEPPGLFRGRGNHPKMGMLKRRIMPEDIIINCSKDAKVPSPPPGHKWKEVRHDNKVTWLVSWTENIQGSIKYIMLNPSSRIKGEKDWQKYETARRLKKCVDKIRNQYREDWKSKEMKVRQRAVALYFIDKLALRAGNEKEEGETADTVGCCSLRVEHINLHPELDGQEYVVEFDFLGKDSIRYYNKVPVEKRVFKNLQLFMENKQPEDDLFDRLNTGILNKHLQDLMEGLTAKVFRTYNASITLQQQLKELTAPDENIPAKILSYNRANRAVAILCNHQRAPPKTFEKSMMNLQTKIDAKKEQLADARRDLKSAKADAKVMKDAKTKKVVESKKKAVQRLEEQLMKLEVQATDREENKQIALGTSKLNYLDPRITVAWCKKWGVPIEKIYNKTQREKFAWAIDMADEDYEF
Method in brief: (§2)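 Cell-free relaxation assay: 1 U recombinant human Topo I with 0.5 µg supercoiled pBR322 in Topo I buffer (Tris-HCl pH 8.0, KCl, MgCl2, DTT, 0.1% BSA), 37 °C for 30 min. 10-HCPT and irinotecan as positive controls. Supercoiled, relaxed and nicked forms resolved on 0.8% agarose in TAE, 90 V for 2 h, ethidium bromide stained.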

[3] = Aqueous solubility of the compound in 0.1 M Na2HPO4 solution at pH 7.4 incubated for 24 hrs by HPLC analysis; format: physicochemical; conditions: 0.1 M Na2HPO4 solution, pH 7.4
Method in brief: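 Excess solid shaken in 0.2 mL 0.1 M phosphate buffer, pH 7.4, at 25 °C for 24 h, then filtered. Filtrate (100 µL) diluted to 1.5 mL and analysed by isocratic HPLC (CH3CN:H2O 40/60, 1.0 mL/min, 35 °C column, 254 nm). Concentration read from a calibration curve built from DMSO standards. Values are the mean of triplicate determinations, in mg/mL.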

[4] = tested on: HepG2; assay: Antitumor activity against human HepG2 cells assessed as inhibition of cell growth measured after 48 hrs by MTT assay; format: functional, cell-based; conditions: HepG2, 48 h; method in brief: as §1
[5] = tested on: HCT-116; assay: Antitumor activity against human HCT-116 cells assessed as inhibition of cell growth measured after 48 hrs by MTT assay; format: functional, cell-based; conditions: HCT-116, 48 h; method in brief: as §1
[6] = Ratio of test compound solubility to camptothecin solubility in 0.1 M Na2HPO4 solution at pH 7.4 incubated for 24 hrs by HPLC analysis; format: physicochemical; conditions: buffer, pH 7.4, 24 h
[7] = biological target: T1, DNA topoisomerase 1 (Homo sapiens); assay: Inhibition of human recombinant Topoisomerase 1 using supercoiled pBR322 DNA as substrate at 50 uM incubated for 30 mins by ethidium bromide staining based agarose gel electrophoresis; method in brief: as §2
[8] = tested on: HEK293; assay: Cytotoxicity against human HEK293 cells assessed as reduction in cell viability measured after 48 hrs by MTT assay; format: cell-based; conditions: HEK293, 48 h; method in brief: as §1
[9] = Stability of compound in 10% phosphate buffer assessed as proportion of lactone form level at pH 7.4 measured after 48 hrs by HPLC analysis; format: physicochemical; conditions: read-out: Drug metabolism
Method in brief: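 1.0 mg dissolved in 50 mL 0.1 M phosphate buffer, pH 7.4, and shaken at 37 °C. […] Lactone versus carboxylate (ring-opened) form quantified by HPLC area normalisation. Mean of triplicate determinations.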

[10] = Toxicity in iv dosed ICR mouse measured for 14 days; format: organism-based; conditions: in vivo, time 14 day

Structure (SMILES) | IC50 [1] [µM] | inhibition [2] | solubility at 24 h [3] [µg/mL] | IC50 [4] [µM] | IC50 [5] [µM] | Ratio [6] | inhibition [7] | IC50 [8] [µM] | remaining at 48 h [9] [%] | LD50 at 336 h [10] [mg/kg]
CC[C@@]1(OC(=O)NCCOCCO[C@@H]2O[C@H](CO)[C@@H](O)[C@H](OC(N)=O)[C@@H]2O)C(=O)OCc2c1cc1n(c2=O)Cc2cc3ccccc3nc2-1 | 5.2 | Active | 16300 (≈ 23.8 mM) | 0.9 | 1.2 | 2717 | Active | 52.1 | 92 | –
CCc1c2c(nc3ccc(OC(=O)N4CCC(N5CCCCC5)CC4)cc13)-c1cc3c(c(=O)n1C2)COC(=O)[C@]3(O)CC [IRINOTECAN] | > 100 | Active | – | > 100 | > 100 | – | – | > 100 | – | 85.1
CC[C@@]1(OC(=O)NCCOCCO[C@@H]2O[C@H](COC(C)=O)[C@H](OC(C)=O)[C@H](OC(C)=O)[C@H]2OC(C)=O)C(=O)OCc2c1cc1n(c2=O)Cc2cc3ccccc3nc2-1 | 15.7 | Active | 500 (≈ 0.617 mM) | 5.6 | 3.5 | – | Active | > 100 | 91 | –
